ChEMBL document CHEMBL1821701, “Stereochemical analysis of leubethanol, an anti-TB-active serrulatane, from Leucophyllum frutescens” (2011)
≈ marks a conversion by molar mass, not a printed value.

Test system: Mycobacterium tuberculosis
Assay: Antitubercular activity against drug sensitive Mycobacterium tuberculosis H37Rv ATCC 27294 by microplate Alamar blue assay
Assay type: functional
Outline: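 Modified microplate Alamar Blue assay. H37Rv ATCC 27294 is susceptible to streptomycin, isoniazid, rifampin, ethambutol and pyrazinamide. Clinical isolate CIBIN/UMF15:99 is resistant to the same five drugs. Test stocks were 2 mg/mL in 20% DMSO in Middlebrook 7H9 broth, filter-sterilized. Final concentrations ran from 100 to 0.78 µg/mL. Read-out was MIC, at least in triplicate.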

Q: With `CN[C@@H]1[C@H](O[C@H]2[C@H](O[C@H]3[C@H](O)[C@@H](O)[C@H](N=C(N)N)[C@@H](O)[C@@H]3N=C(N)N)O[C@@H](C)[C@]2(O)C=O)O[C@@H](CO)[C@H](O)[C@H]1O` [STREPTOMYCIN] as the compound, how does the MIC read?
A: 0.5 µg/mL (≈ 0.86 µM)

Q: `CO[C@H]1/C=C/O[C@@]2(C)Oc3c(C)c(O)c4c(O)c(c(/C=N/N5CCN(C)CC5)c(O)c4c3C2=O)NC(=O)/C(C)=C\C=C\[C@H](C)[C@H](O)[C@@H](C)[C@@H](O)[C@@H](C)[C@H](OC(C)=O)[C@@H]1C` [RIFAMPIN] was tested. Which MIC did it give?
A: 0.06 µg/mL (≈ 0.0729 µM)

Q: With `CC(C)=CCC[C@H](C)[C@@H]1CC[C@@H](C)c2c(O)cc(C)cc21` [LEUBETHANOL] as the compound, how does the MIC read?
A: 12.5 µg/mL (≈ 43.6 µM)

Q: For `CC[C@@H](CO)NCCN[C@@H](CC)CO` [ETHAMBUTOL], which MIC is on record?
A: 2 µg/mL (≈ 9.79 µM)

Q: `NNC(=O)c1ccncc1` [ISONIAZID] was tested. Which MIC did it give?
A: 0.06 µg/mL (≈ 0.438 µM)
